# Screens as filed in PubChem.
# TMEM16A act: activates or potentiates the mouse TMEM16A chloride channel; AID 623877; HEK293 TMEM16A/YFP-H148Q/I152L, iodide quench fluorescence; hits give low values; B-score at 10 µM; Q8BHY3; 340,000 compounds, 0.3% hits;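 active means fluorescence-ratio B-score plate-corrected deviation score at least 3 library SD below zero, with starting fluorescence score within 5 deviations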;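 further: channel opened by trigger with iodide after compound preincubation; score built on the fluorescence ratio of max minus min over baseline; more negative score means more quench and so TMEM16A activation or potentiation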
# ANO1 block: mouse TMEM16A channel inhibition, primary screen; Q8BHY3; HEK293 TMEM16A/YFP iodide influx fluorescence, ionomycin; normalized B-score (activity score, 25-100; higher = stronger inhibition) at 10 µM; 310,000 compounds, 1.2% hits; AID 588511;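 active means ratio plate-corrected score three or more library SD toward inhibition, starting fluorescence score within five deviations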;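 further: score derived from kinetic fluorescence span divided by baseline fluorescence per well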
# SR-BI uptake up: SR-BI HDL lipid transfer activation; CHO ldlA[mSR-BI] cells, DiI-HDL uptake fluorescence, 3 h; 100 = double the neutral-control signal; activation, % at 12.5 µM; 320,000 compounds, 0.096% hits;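 active means mean replicate activation of at least 60% and every replicate at or above 60%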;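 further: 0% = median plate neutral-control signal and 100% = twice that signal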
#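 System: CHO ldlA[mSR-BI] cells / Medium: HEPES-buffered (25 mM, pH 7.4) F12 plus 0.5% BSA / Probe or stimulus: labelled HDL, 10 µg/mL / Doses: single compound concentration, delivered by pin transfer / Schedule: 3 h, 37 °C / Measured by: DiI fluorescence, bottom read / Measure: cell-associated DiI fluorescence as measure of HDL uptake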
# SR-BI HDL uptake: blocks mouse SR-BI lipid uptake from DiI-HDL. ldlA[mSR-BI] CHO cells, DiI-HDL uptake fluorescence, 3 h. inhibition, % at 12.5 µM. 320,000 compounds, 0.96% hits;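 active means mean replicate inhibition of at least 70% and a set share of replicates each scoring 70 or more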;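 further: 0% = median of neutral control wells and 100% = median of positive control wells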
# DNA FID counter: counter-screen for HCV NS3 helicase inhibitors: DNA intercalator displacement; 290,000 compounds, 0.17% hits; inhibition, % at 7.9 µM; DNA fluorescent intercalator displacement, fluorescence; AID 1845; in the data active means inhibition above about 37%;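 further: 0% = vehicle and 100% = reference compound; higher means more ethidium bromide displaced from hairpin DNA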
# Kir21 inh: inhibitors of mouse Kir2.1 inward-rectifier potassium channel | AID 1672 | B-score at 10 µM | 310,000 compounds, 0.85% hits | HEK293-Kir2.1, FluxOR thallium flux fluorescence; hits give low values;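 active means fluorescence ratio B-score at or below minus 3 SD of library scores, with starting-brightness B-score within 2 SD, cut at about -4.2 in these data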;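 further: channel flux triggered by added potassium and thallium sulfate stimulus; B-score of peak minus minimum fluorescence over baseline after thallium stimulus; more negative B-score means stronger Kir2.1 block with less thallium influx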
# An asterisk follows results filed as active; i = inactive; . = no result shown. Hits are enriched below; roughly 3% of the tested compounds scored in any of these assays.
SMILES,TMEM16A act,ANO1 block,SR-BI uptake up,SR-BI HDL uptake,DNA FID counter,Kir21 inh
CC1CCC(C(C)C)C(OC(=O)COC(=O)c2ccc(=O)[nH]c2)C1 (configuration not stated),i,i,-5,5,-30,-2.3
CC(=O)N1CCCc2cc(S(=O)(=O)N3CCCC(C(=O)N4CCN(c5ccccc5)CC4)C3)ccc21 (configuration not stated),i,i,-4,4,-67,-0.21
O=C(NCCCSc1ccccc1)c1cc(Cl)ccc1O,i,100*,-16,16,-14,0.06
Cc1cc(NC(=O)c2ccc3[nH]c(C)c(C)c3c2)ccn1,i,i,-63,63,37*,0.67
NS(=O)(=O)c1cccc(NC(=O)CCSc2ccc(Cl)cc2)c1,i,i,-6,6,2,-0.27
O=C(/C=C/c1ccccc1)NC1CC2CCCC(C1)N2Cc1ccccc1 (configuration not stated),.,i,.,.,8,0.67
COc1cccc(-c2nc(CS(=O)(=O)CC(=O)Nc3ccccc3Cl)c(C)o2)c1,i,i,-18,18,-43,-0.09
O=C(C[n+]1cc(-c2ccccc2)n2c1CCCCC2)c1ccc(Cl)cc1,i,i,2,-2,29,0.74
Cc1ccc2c(c1)c1c(n2CC(O)Cn2c(C)nc3ccccc32)/C(=N\O)CCC1 (configuration not stated),-12*,100*,-6,6,-3,-0.04
CCOC(=O)C1=C(C)NC(SC)=C(C#N)C1CC(C)C (configuration not stated),i,i,-31,31,-18,-7.1*
NC1=NC[C@H](c2ccccc2)N1CCCCC1CCCCC1,i,i,5,-5,.,-6.7*
Cc1nc2nc(N)nn2c(C)c1C/C=C/c1ccccc1,-37*,i,3,-3,-7,1.7
CCCOc1ccc(N/C=C/C(=O)c2cc(OC)c(OC)c(OC)c2)cc1,i,i,-43,43,-23,1.4
C=CCN(C(=O)Cn1nnc2ccccc21)C(C(=O)NCCOC)c1ccc(OC)cc1OC (configuration not stated),-6*,i,6,-6,-24,0.42
O=C(NCC1CCCCC1)c1cc(Br)ccc1Cl,i,i,.,.,-12,0.52
O=C(NNC1=C(C(=O)C(F)(F)F)CCC1)c1cccc(Cl)c1,i,100*,-80,80*,-4,-0.97
CC(C)(C)n1nnnc1C(c1cccs1)N(Cc1cccnc1)Cc1ccccc1Cl (configuration not stated),i,i,13,-13,-16,-0.06
CN(C)S(=O)(=O)c1ccc(Cl)c(C(=O)OCC(=O)NC(=O)c2cccn2C)c1,i,i,-72,72*,-12,-0.84
COC(=O)c1cc(COc2ccc3ccc(=O)oc3c2)c(C)o1,i,i,-18,18,-7,0.41
Cc1cc(N2CCCC2)c(F)cc1/C=C\[N+](=O)[O-],i,.,-6,6,3,-7.7*
C/C(=N\NC(=O)c1nn(C)c(C)c1Br)c1ccc(NC(=O)C2CCCC2)cc1,i,i,-80,80*,-31,0.96
O=C(CNCc1ccccc1)Nc1ccc(Oc2ccccc2)cc1,i,i,22,-22,-10,-9.5*
COc1ccc(F)cc1S(=O)(=O)NCC(c1ccco1)N1CCc2ccccc2C1 (configuration not stated),i,i,-11,11,.,0.92
COc1ccc(OC)c(C2CC(=O)C(C)C(c3cc(OC)ccc3OC)N2)c1 (configuration not stated),i,i,-10,10,-8,0.07
CCCCC1=CC2=CC(=O)C(C)(OC(=O)CC)C(=O)C2=CN1C(CO)CO (configuration not stated),-5.8*,i,30,-30,.,0.39
SMILES,TMEM16A act,ANO1 block,SR-BI uptake up,SR-BI HDL uptake,DNA FID counter,Kir21 inh
Cc1ccc(-c2c(C(=O)N/N=C/c3ccc(OC(C)C)cc3)nnn2-c2nonc2N)cc1,i,i,-78,78*,-12,-0.57
Cc1nc2nc(SCC(=O)NCCCN3CCCC(C)C3)nn2c(C)c1Cc1ccccc1Cl (configuration not stated),i,i,11,-11,26,-0.5
C=C(C)C1CC=C(C)/C(=N/NC(=O)c2ccc(NC(=O)CC)cc2)C1 (configuration not stated),i,i,1,-1,-2,0.11
COC(=O)c1ccc2c(c1)NC(=O)C(N1CCOCC1)S2 (configuration not stated),i,i,21,-21,-3,0.98
O=C(Nc1cccc(-c2csc(Nc3ccccc3)n2)c1)c1cc([N+](=O)[O-])cc(C(F)(F)F)c1,i,i,-97,97*,3,1.1
CCOc1ccc(S(=O)(=O)c2c[nH]c3ccccc3c2=O)cc1,i,i,-10,10,-8,-0.26
